Reference: ChEMBL document CHEMBL1128722, “Mechanism-based isocoumarin inhibitors for human leukocyte elastase. Effect of the 7-amino substituent and 3-alkoxy group in 3-alkoxy-7-amino-4-chloroisocoumarins on inhibitory potency” (J Med Chem, 1995)

Legend:
[1] = target: T1, Neutrophil elastase (Homo sapiens) (UniProt P08246); experiment: The second order inactivation rate constant expressed as inhibition of human leukocyte elastase (HLE). Inhibitor concentrations were 0.07-710 uM
T1 sequence (whole entry): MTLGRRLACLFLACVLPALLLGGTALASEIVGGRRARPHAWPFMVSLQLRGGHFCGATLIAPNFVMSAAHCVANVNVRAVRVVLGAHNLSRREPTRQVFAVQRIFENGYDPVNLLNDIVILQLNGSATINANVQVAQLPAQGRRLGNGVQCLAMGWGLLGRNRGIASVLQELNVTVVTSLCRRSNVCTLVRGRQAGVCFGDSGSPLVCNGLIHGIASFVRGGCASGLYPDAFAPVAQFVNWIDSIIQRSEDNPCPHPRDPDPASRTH
Summary of the method: (§1)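 Kitz–Wilson incubation method. Enzyme was preincubated with inhibitor (added in DMSO) in 0.1 M HEPES, 0.5 M NaCl, pH 7.5, at 25 °C. Aliquots were taken over time and diluted into pNA substrate: HLE MeO-Suc-Ala-Ala-Pro-Val-pNA (0.2–0.5 mM), PPE Suc-Ala-Ala-Ala-pNA, ChT and Cat G Suc-Val-Pro-Phe-pNA (0.4–0.5 mM). Release was read at 410 nm. kobs/[I] from ln(v0/vt) vs time. Mean of two determinations. Fast rates measured with equimolar inhibitor and enzyme.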

[2] = target: T2, Chymotrypsin-like elastase family member 2A (Sus scrofa) (UniProt P08419); experiment: The second order inactivation rate constant expressed as inhibition of porcine pancreatic elastase (PPE).Inhibitor concentrations were 0.04-2.0 mM
T2 sequence (whole entry): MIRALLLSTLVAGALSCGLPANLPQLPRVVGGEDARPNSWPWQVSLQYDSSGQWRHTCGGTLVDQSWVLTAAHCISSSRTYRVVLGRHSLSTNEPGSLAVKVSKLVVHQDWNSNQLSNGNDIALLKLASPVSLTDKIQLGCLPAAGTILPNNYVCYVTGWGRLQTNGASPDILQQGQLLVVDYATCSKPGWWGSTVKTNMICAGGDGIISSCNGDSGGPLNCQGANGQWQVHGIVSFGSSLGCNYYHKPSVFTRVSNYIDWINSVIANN

[3] = target: Chymotrypsinogen A (Bos taurus) (UniProt P00766); experiment: The second order inactivation rate constant was expressed as inhibition of chymotrypsin (ChT).Inhibitor concentrations were 360-570 uM; summary of the method: as §1
[4] = target: T1, Neutrophil elastase (Homo sapiens); experiment: The second order inactivation rate constant was expressed as inhibition of human leukocyte elastase (HLE). Inhibitor concentrations were 0.4-4 uM; summary of the method: as §1
[5] = target: T2, Chymotrypsin-like elastase family member 2A (Sus scrofa); experiment: The second order inactivation rate constant was expressed as inhibition of porcine pancreatic elastase (PPE).Inhibitor concentrations were 2-600 uM; summary of the method: as §1
[6] = target: T1, Neutrophil elastase (Homo sapiens); experiment: Inhibition of human leukocyte elastase(HLE) at 0.7-1.7 uM; summary of the method: as §1
[7] = target: T3, Cathepsin G (Homo sapiens) (UniProt P08311); experiment: Inhibition of cathepsin G at 35-710 uM; summary of the method: as §1
T3 sequence (whole entry): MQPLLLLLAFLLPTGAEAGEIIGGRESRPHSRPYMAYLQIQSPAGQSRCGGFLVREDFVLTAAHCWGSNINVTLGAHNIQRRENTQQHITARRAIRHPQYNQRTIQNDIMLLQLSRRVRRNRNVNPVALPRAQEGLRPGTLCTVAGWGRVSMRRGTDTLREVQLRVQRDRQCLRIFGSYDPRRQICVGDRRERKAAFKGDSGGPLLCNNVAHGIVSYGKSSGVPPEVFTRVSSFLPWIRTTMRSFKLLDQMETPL

[8] = Half-life for hydrolysis was determined from kinetic constant.; type: ADME
Summary of the method: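 Spontaneous hydrolysis in 0.1 M HEPES, 0.5 M NaCl, pH 7.5, 10% v/v DMSO final, 25 °C. Inhibitor added from 2.9–5.0 mM DMSO stock. Ring opening followed as absorbance decrease at 385 nm (ε385 = 3300 M⁻¹ cm⁻¹). Half-life from the first-order rate. Two determinations, standard errors ±15% or less.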

[9] = target: T1, Neutrophil elastase (Homo sapiens); experiment: Second order inactivation rate constant for inhibition of human leukocyte elastase.; summary of the method: as §1
[10] = target: T1, Neutrophil elastase (Homo sapiens); experiment: Inhibition of human leukocyte elastase.; summary of the method: as §1
[11] = target: T3, Cathepsin G (Homo sapiens); experiment: Inhibition of cathepsin G(Cat G) at 35-710 uM; summary of the method: as §1

K obs / 1 [1] [M⁻¹ s⁻¹] | K obs / 1 [2] [M⁻¹ s⁻¹] | Compound | other results
24400 | 24 | CC(=O)Nc1ccc2c(Cl)c(OCCCBr)oc(=O)c2c1 | K obs / 1 [7]: 170 M⁻¹ s⁻¹
24000 | 62 | CC(Br)COc1oc(=O)c2cc(N)ccc2c1Cl (configuration not stated) | K obs / 1 [7]: 150 M⁻¹ s⁻¹
 | 3650 | CC(C)(C)CC(=O)Nc1ccc2c(Cl)c(OCCBr)oc(=O)c2c1 | K obs / 1 [7]: 240 M⁻¹ s⁻¹
 | 1060 | CC(Br)COc1oc(=O)c2cc([N+](=O)[O-])ccc2c1Cl (configuration not stated) | K obs / 1 [7]: 1660 M⁻¹ s⁻¹
646000 | 4470 | CC(C)NC(=O)Nc1ccc2c(Cl)c(OCCBr)oc(=O)c2c1 | K obs / 1 [7]: 77 M⁻¹ s⁻¹
 | 1500 | COC(=O)CCC(=O)Nc1ccc2c(Cl)c(OCCBr)oc(=O)c2c1 | 
> 170000 | 2730 | COC(=O)CCCC(=O)Nc1ccc2c(Cl)c(OCCBr)oc(=O)c2c1 | 

Further lines, the compound ahead of its results:

Compound | K obs / 1 [1] [M⁻¹ s⁻¹] | K obs / 1 [2] [M⁻¹ s⁻¹] | other results
O=C(Nc1ccc2c(Cl)c(OCCBr)oc(=O)c2c1)NC(c1ccccc1)c1ccccc1 | 4410 | 6 | 
COc1oc(=O)c2cc(NC(=O)C(Cc3ccccc3)NC(=O)c3cccc(NC(=O)Nc4ccccc4)c3)ccc2c1Cl (configuration not stated) |  |  | k obs / 1 [3]: 110 M⁻¹ s⁻¹; k obs / 1 [4]: 28000 M⁻¹ s⁻¹; k obs / 1 [5]: 54 M⁻¹ s⁻¹
CCCOc1oc(=O)c2cc(NC(=O)OCC)ccc2c1Cl |  |  | k obs / 1 [6]: > 180000 M⁻¹ s⁻¹
C[C@H](NC(=O)OC(C)(C)C)C(=O)N[C@@H](C)C(=O)Nc1ccc2c(Cl)c(OCCBr)oc(=O)c2c1 | 230000 | 1670 | K obs / 1 [7]: 46 M⁻¹ s⁻¹
C[C@H](NC(=O)Nc1ccc2c(Cl)c(OCCBr)oc(=O)c2c1)c1ccccc1 | > 440000 | 9900 | K obs / 1 [7]: 77 M⁻¹ s⁻¹
CCCOc1oc(=O)c2cc(NC(=O)c3cccc([N+](=O)[O-])c3)ccc2c1Cl |  |  | k obs / 1 [6]: > 210000 M⁻¹ s⁻¹
O=C(Nc1ccccc1)Nc1ccc(C(=O)NC(Cc2ccccc2)C(=O)Nc2ccc3c(Cl)c(OCCBr)oc(=O)c3c2)cc1 (configuration not stated) | 6100 | 130 | 
O=c1oc(OCCBr)c(Cl)c2ccc(N[N+](=O)[O-])cc12 | 65600 | 6330 | K obs / 1 [7]: 710 M⁻¹ s⁻¹
CC(C)(C)NC(=O)Nc1ccc2c(Cl)c(OCCBr)oc(=O)c2c1 |  | 6600 | K obs / 1 [7]: 56 M⁻¹ s⁻¹
O=C(CCc1ccccc1)Nc1ccc2c(Cl)c(OCCBr)oc(=O)c2c1 |  | 11 | 
CCCOc1oc(=O)c2cc(NC(=O)CCc3ccccc3)ccc2c1Cl |  |  | k obs / 1 [6]: > 250000 M⁻¹ s⁻¹
CCCOc1oc(=O)c2cc(NC(C)=O)ccc2c1Cl |  |  | k obs / 1 [6]: > 190000 M⁻¹ s⁻¹
O=C(Nc1ccccc1)Nc1cccc(C(=O)NC(Cc2ccccc2)C(=O)Nc2ccc3c(Cl)c(OCCBr)oc(=O)c3c2)c1 (configuration not stated) | 21000 | 300 | 
C[C@H](NC(=O)Nc1ccc2c(Cl)c(OCCBr)oc(=O)c2c1)c1cccc2ccccc12 | 170000 | 40 | 
CCCOc1oc(=O)c2cc(NC(=O)CCC)ccc2c1Cl |  |  | k obs / 1 [6]: > 120000 M⁻¹ s⁻¹
O=C(O)CCC(=O)N[C@@H](Cc1ccccc1)C(=O)Nc1ccc2c(Cl)c(OCCBr)oc(=O)c2c1 | 40000 | 1900 | half-life [8]: 2.5 h
COCCOc1oc(=O)c2cc(N)ccc2c1Cl |  |  | k obs / 1 [9]: 390 M⁻¹ s⁻¹; [I] [10]: 7.8 µM
COc1oc(=O)c2cc(NC(=O)C(Cc3ccccc3)NC(=O)c3ccc(NC(=O)Nc4ccccc4)cc3)ccc2c1Cl (configuration not stated) |  |  | k obs / 1 [3]: 10 M⁻¹ s⁻¹; k obs / 1 [4]: 15000 M⁻¹ s⁻¹; k obs / 1 [5]: 68 M⁻¹ s⁻¹
O=C(O)c1ccc(N/C(S)=N/c2ccc3c(Cl)c(OCCBr)oc(=O)c3c2)cc1 | > 390000 |  | K obs / 1 [7]: 450 M⁻¹ s⁻¹
C[C@@H](NC(=O)Nc1ccc2c(Cl)c(OCCBr)oc(=O)c2c1)c1ccccc1 | > 570000 | 2660 | inhibition [11]: 21%
O=C(NCc1ccccc1)Nc1ccc2c(Cl)c(OCCCBr)oc(=O)c2c1 | 15600 | 13 | inhibition [11]: 21%
O=C(Cc1ccccc1)Nc1ccc2c(Cl)c(OCCCBr)oc(=O)c2c1 | 32400 | 28 | inhibition [11]: 28%
C[C@@H](NC(=O)Nc1ccc2c(Cl)c(OCCBr)oc(=O)c2c1)c1cccc2ccccc12 | 310000 | 20 | half-life [8]: > 48 h
CC(C)(C)OC(=O)N[C@@H](Cc1c[nH]c2ccccc12)C(=O)Nc1ccc2c(Cl)c(OCCBr)oc(=O)c2c1 | 170000 | 12 | half-life [8]: 26 h

Compound | K obs / 1 [1] [M⁻¹ s⁻¹] | K obs / 1 [2] [M⁻¹ s⁻¹] | other results
O=C(Nc1ccc2c(Cl)c(OCCBr)oc(=O)c2c1)Nc1cccc2ccccc12 | 390000 | 76 | inhibition [11]: 22%
CCCOc1oc(=O)c2cc(N)ccc2c1Cl |  |  | half-life [8]: 4.6 h; k obs / 1 [9]: 54000 M⁻¹ s⁻¹; [I] [10]: 2.6 µM
COc1oc(=O)c2cc(NC(=O)CBr)ccc2c1Cl |  |  | K obs / 1 [3]: 350 M⁻¹ s⁻¹; K obs / 1 [4]: 39000 M⁻¹ s⁻¹; K obs / 1 [5]: 3500 M⁻¹ s⁻¹
O=C(O)c1cccc(N/C(S)=N/c2ccc3c(Cl)c(OCCBr)oc(=O)c3c2)c1 | > 240000 |  | K obs / 1 [7]: 320 M⁻¹ s⁻¹
CCCOc1oc(=O)c2cc(NC(=O)[C@@H](NC(=O)OC(C)(C)C)C(C)C)ccc2c1Cl |  |  | k obs / 1 [6]: 64000 M⁻¹ s⁻¹
O=C1CC(c2ccccc2)CC(=O)N1c1ccc2c(Cl)c(OCCBr)oc(=O)c2c1 | 85000 | 75 | half-life [8]: > 48 h
O=c1oc(OCCBr)c(Cl)c2ccc(NC(=S)Nc3ccccc3)cc12 | > 480000 | 1250 | K obs / 1 [7]: 200 M⁻¹ s⁻¹
O=C(Nc1ccccc1)Nc1ccc2c(Cl)c(OCCCBr)oc(=O)c2c1 |  | 4 | inhibition [11]: 17%
O=C(NCc1ccccc1)Nc1ccc2c(Cl)c(OCCBr)oc(=O)c2c1 | 480000 | 3010 | inhibition [11]: 23%
CCOc1oc(=O)c2cc(N)ccc2c1Cl |  |  | half-life [8]: 3.6 h; k obs / 1 [9]: 9400 M⁻¹ s⁻¹; [I] [10]: 4 µM
COc1oc(=O)c2cc(N)ccc2c1Cl |  |  | half-life [8]: 3.3 h; k obs / 1 [9]: 10000 M⁻¹ s⁻¹; [I] [10]: 6 µM
CCCOc1oc(=O)c2cc(NC(=O)CC(C)C)ccc2c1Cl |  |  | k obs / 1 [6]: > 220000 M⁻¹ s⁻¹
O=C(Cc1ccccc1)Nc1ccc2c(Cl)c(OCCBr)oc(=O)c2c1 | 480000 | 4950 | K obs / 1 [7]: 70 M⁻¹ s⁻¹
Cc1cccc(C(=O)N[C@@H](Cc2ccccc2)C(=O)Nc2ccc3c(Cl)c(OCCBr)oc(=O)c3c2)c1 | 31000 | 3500 | 
CC(C)Oc1oc(=O)c2cc(N)ccc2c1Cl |  |  | k obs / 1 [9]: 2000 M⁻¹ s⁻¹; [I] [10]: 26 µM
O=C(N[C@@H](Cc1ccccc1)C(=O)Nc1ccc2c(Cl)c(OCCBr)oc(=O)c2c1)c1ccccc1 | 30000 | 11 | 
COCCOCCOc1oc(=O)c2cc(N)ccc2c1Cl |  |  | k obs / 1 [9]: 33 M⁻¹ s⁻¹; [I] [10]: 710 µM
CC(C)(C)OC(=O)N[C@@H](Cc1ccccc1)C(=O)Nc1ccc2c(Cl)c(OCCBr)oc(=O)c2c1 | 146000 | 50 | inhibition [11]: 19%
CCCOc1oc(=O)c2cc(NC(=O)CSC)ccc2c1Cl |  |  | k obs / 1 [6]: > 150000 M⁻¹ s⁻¹
CC(C)COc1oc(=O)c2cc(N)ccc2c1Cl |  |  | k obs / 1 [9]: 2700 M⁻¹ s⁻¹; [I] [10]: 50 µM
C[C@@H](OC(=O)Nc1ccccc1)C(=O)Nc1ccc2c(Cl)c(OCCBr)oc(=O)c2c1 | 140000 | 13 | half-life [8]: 6.4 h
CC(C)(C)OC(=O)N[C@H](Cc1ccccc1)C(=O)Nc1ccc2c(Cl)c(OCCBr)oc(=O)c2c1 | 160000 | 30 | inhibition [11]: 19%
Cc1ccc(C(=O)N[C@@H](Cc2ccccc2)C(=O)Nc2ccc3c(Cl)c(OCCBr)oc(=O)c3c2)cc1 | 49000 | 32 | 
COc1oc(=O)c2cc(NC(=O)[C@H](Cc3c[nH]c4ccccc34)NC(=O)OC(C)(C)C)ccc2c1Cl |  |  | k obs / 1 [3]: 33 M⁻¹ s⁻¹; k obs / 1 [4]: 79000 M⁻¹ s⁻¹; k obs / 1 [5]: 5800 M⁻¹ s⁻¹
